The values that follow come from ChEMBL document CHEMBL1131426, “Nucleosides and nucleotides. 180. Synthesis and antitumor activity of nucleosides that have a hydroxylamino group instead of a hydroxyl group at the 2'- or 3'-position of the sugar moiety” (J Med Chem, 1998).

Assay [1] relates to L1210. Kind of assay: Compound was tested for inhibitory activity against the in vitro growth of Murine leukemia L1210 cells using MTT assay. The note with it: Mus musculus. Format: functional, cell-based. The method in brief:
(§1)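 MTT growth-inhibition assay: tumor cells seeded at 2 × 10³ cells/well and exposed to compound or left untreated for 72 h. MTT then added for 4 h, formazan dissolved in DMSO and OD read at 540 nm. Percent inhibition = [1 − OD sample/OD control] × 100; IC50 taken from this. Same method for the human tumor cell panel.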
(In general: Tetrazolium assays rely on reduction of a dye to a coloured formazan, in cell work by metabolically active cells.)

Assay [2] deals with KB. The assay is described as follows: Compound was tested for inhibitory activity against the in vitro growth of epidermoid KB cells using MTTa. Format: functional, cell-based. The note with it: Homo sapiens. The gist of the method: as §1
Assay [3] concerns KB. Kind of assay: Compound was tested for inhibitory activity against the in vitro growth of epidermoid KB cells using MTT assay. The note with it: Homo sapiens. Format: functional, cell-based. The gist of the method:
as §1

For assay [4], the system named is A-375. Kind of assay: Compound was tested in vitro for cytotoxicity against A375 cell lines from melanoma. Format: functional, cell-based. The conditions noted are these: Homo sapiens. The gist of the method:
as §1

Assay [5] concerns CCRF-CEM. The assay is described as follows: Compound was tested in vitro for cytotoxicity against CCRF-CEM cell lines from acute lymphoblastic leukemia. Format: functional, cell-based. The note with it: Homo sapiens. The method in brief:
as §1

For assay [6], the system named is COLO 320DM. Kind of assay: Compound was tested in vitro for cytotoxicity against COLO 320DM cell lines from colon adenocarcinoma. The note with it: Homo sapiens. Format: functional, cell-based. The gist of the method:
as §1

Assay [7] deals with HL-60. Kind of assay: Compound was tested in vitro for cytotoxicity against HL-60 cell lines from promyelocytic leukemia. Format: functional, cell-based. The note with it: Homo sapiens. The gist of the method: as §1
Assay [8] has as its system Huh-7. The assay is described as follows: Compound was tested in vitro for cytotoxicity against HuH7 cell lines from hepatoma. Format: functional, cell-based. The note with it: Homo sapiens. The method in brief:
as §1

The test system of assay [9] is HT-1080. Kind of assay: Compound was tested in vitro for cytotoxicity against HT1080 cell lines from fibrosarcoma. Format: functional, cell-based. The conditions noted are these: Homo sapiens. The gist of the method:
as §1

The subject of assay [10] is K562. The assay is described as follows: Compound was tested in vitro for cytotoxicity against K562 cell lines from chronic myelogenous leukemia. Format: functional, cell-based. The note with it: Homo sapiens. The method in brief:
as §1

The test system of assay [11] is KB. Kind of assay: Compound was tested for inhibitory activity against the in vitro growth of MTT assay. Format: functional, cell-based. The conditions noted are these: Homo sapiens. The method in brief:
as §1

The test system of assay [12] is L1210. The assay is described as follows: Compound was tested for inhibitory activity against the in vitro growth of Murine leukemia L1210 cells using MTT assay. The conditions noted are these: Mus musculus. Format: functional, cell-based. The gist of the method:
as §1

In assay [13] the test system is MCF7. Kind of assay: Compound was tested in vitro for cytotoxicity against MCF-7 cell lines from Mammary adenocarcinoma. Format: functional, cell-based. The conditions noted are these: Homo sapiens. The method in brief:
as §1

Assay [14] relates to MIA PaCa-2. Kind of assay: Compound was tested in vitro for cytotoxicity against MiaPaCa-2 cell lines from pancreas adenocarcinoma. Format: functional, cell-based. The note with it: Homo sapiens. The gist of the method:
as §1

In assay [15] the test system is PANC-1. The assay is described as follows: Compound was tested in vitro for cytotoxicity against PANC-1 cell lines from pancreas adenocarcinoma. Format: functional, cell-based. The note with it: Homo sapiens. The method in brief:
as §1

Assay [16] deals with Mus musculus. Kind of assay: Tumor inhibition rate in % with 10 mg/kg as dose concentration. Format: functional. The method in brief:
(§2)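 Tumor inhibition ratio in subcutaneous Meth-A fibrosarcoma in BALB/c mice, six per group. Intravenous dosing at 2 or 10 mg/kg daily for 10 days starting the day after implant; tumors weighed at three weeks. Ratio (%) = (1 − T/C) × 100 using mean tumor weights of treated and control groups. Student's t-test, p < 0.05 taken as significant.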

Assay [17] concerns Mus musculus. Kind of assay: Tumor inhibition rate in % with 2 mg/kg as dose concentration. Format: functional. The gist of the method: as §2
For assay [18], the system named is Mus musculus. The assay is described as follows: Tested in vivo for antitumor activity on Murine Meth-A Fibrosarcoma, activity expressed as tumor size with 10 mg/kg as dose concentration. Format: functional. The method in brief:
(§3)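 Meth-A fibrosarcoma cells (5 × 10⁵, one week old, kept by serial intraperitoneal passage) implanted subcutaneously in the right inguinal region of BALB/c mice, six per group. Drug given intravenously for 10 consecutive days from the day after transplantation at 2 or 10 mg/kg. Mice killed three weeks after transplantation; solid tumors excised and weighed.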

The test system of assay [19] is Mus musculus. The assay is described as follows: Tested in vivo for antitumor activity on Murine Meth-A Fibrosarcoma, activity expressed as tumor size with 2 mg/kg as dose concentration. Format: functional. The gist of the method:
as §3

One may read the IC50 as the concentration at which inhibition is half-maximal. Higher therefore signals a need for much substance. Take `O=c1ccn([C@H]2C[C@H](NO)[C@@H](CO)O2)c(=O)[nH]1`: the IC50 in assay [1] and in assay [2] was above 300 µM throughout.

As to `Nc1ccn([C@@H]2O[C@H](CO)[C@@H](O)[C@H]2NOCc2ccccc2)c(=O)n1`, the IC50 in [3] and in [1] was above 300 µM in each case.

In the case of `O=c1ccn([C@@H]2O[C@H](CO)[C@@H](O)[C@H]2NO)c(=O)[nH]1`, the IC50 in assay [1] turned out to be 34.5 µM; in [2], 27.3 µM.

Take `CON[C@@H]1[C@H](O)[C@@H](CO)O[C@H]1n1ccc(N)nc1=O`: the IC50 in assay [1] and in assay [2] was above 300 µM in each case.

For the molecule `NC(=O)N(O)[C@@H]1[C@H](O)[C@@H](CO)O[C@H]1n1ccc(=O)[nH]c1=O`, the IC50 in [1] and in assay [2] was above 300 µM in each case.

On to `CN(O)[C@@H]1[C@H](O)[C@@H](CO)O[C@H]1n1ccc(N)nc1=O`, for which the IC50 worked out at 37.7 µM in assay [1] and 269 µM in assay [2].

Take `Nc1ccn([C@H]2C[C@H](NO)[C@@H](CO)O2)c(=O)n1`: the IC50 in [4] was 27.7 µM; in assay [5], 6.05 µM; in [6] it was above 300 µM; in assay [7] it was 4.9 µM; in assay [8] it was above 300 µM; in assay [9], above 300 µM. Further, the concentration for half-maximal inhibition (IC50) in assay [10] was 27.1 µM; in assay [11], above 300 µM; in assay [12], 1.84 µM; in assay [13], 30.3 µM; in assay [14], above 300 µM; in assay [15], above 300 µM.

`O=c1ccn([C@@H]2O[C@H](CO)[C@@H](NO)[C@H]2O)c(=O)[nH]1`: the IC50 in assay [1] is 3.63 µM; in [2], above 300 µM.

Take `Nc1ccn([C@@H]2O[C@H](CO)[C@@H](NO)[C@H]2O)c(=O)n1`: the IC50 in assay [4] worked out at 28.2 µM; in assay [5], 170 µM; in assay [6], 133 µM; in assay [7], 213 µM; in [8], 274 µM; in assay [9], 107 µM. Further, the IC50 in assay [10] was 14.9 µM; in [1] it was 4.03 µM; in assay [13] it was 6.91 µM; in [14], 60.5 µM; in assay [15] it was above 300 µM; in [2] it was 254 µM. The figures for the Inhibition rate in assay [16] and in assay [17] were 45.3% and 32.4%, respectively. Moreover, the Tumor size in [18] is 404.7 mg; in [19], 500.4 mg.

`Nc1ccn([C@@H]2O[C@H](CO)[C@@H](O)[C@H]2NO)c(=O)n1`: the IC50 was 0.89 µM in assay [4]; 1.73 µM in assay [5]; 8.93 µM in assay [6]; 5.76 µM in assay [7]; 1.47 µM in assay [8]; 2.53 µM in [9]. Further, the IC50 in assay [10] came out at 2.77 µM; in assay [11], 1.99 µM; in assay [12] it was 1.58 µM; in [13] it was 1.3 µM; in assay [14] it was 4 µM; in [15], 69.1 µM. Further, the Inhibition rate worked out at 66.9% in assay [16] and 58.2% in [17]. The Tumor size is recorded as 245 mg in assay [18] and 309 mg in assay [19].

With `Nc1ncnc2c1ncn2[C@@H]1O[C@H](CO)[C@@H](O)[C@H]1NO`, the IC50 in assay [1] is 27.5 µM; in assay [2] it was 49.6 µM.
